Test system: MS2 coat protein
Test: apparent Kd, MS2 coat protein; higher = weaker binding; RNA-MaP array
Outline: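 In Tris-HCl pH 7.5 buffer with KCl, MgCl2, BSA, DTT, tRNA and Tween20, with or without input ligand, fluorescently labeled MS2 coat protein at 1.5 nM to 3 μM was incubated at room temperature with designed RNAs. The RNAs had been transcribed on an Illumina sequencing chip from sequenced DNA templates, and incubation ran 0.8–1.5 h at the lowest to 10–20 min at the highest concentrations. Apparent Kd is the median of binding-curve fits for individual clusters. Designs measured on fewer than 10 clusters were excluded.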

[1] = designed as: OFF switch for flavin mononucleotide, no ligand
[2] = ligand present: flavin mononucleotide, designed as: OFF switch for flavin mononucleotide
[3] = designed as: ON switch for flavin mononucleotide, no ligand
[4] = ligand present: flavin mononucleotide, designed as: ON switch for flavin mononucleotide
[5] = designed as: ON switch for theophylline, no ligand
[6] = ligand present: theophylline, designed as: ON switch for theophylline
[7] = designed as: OFF switch for theophylline, no ligand
[8] = ligand present: theophylline, designed as: OFF switch for theophylline
[9] = designed as: OFF switch for tryptophan, no ligand
[10] = ligand present: tryptophan, designed as: OFF switch for tryptophan

Sequence | apparent Kd [1] | apparent Kd [2] | apparent Kd [3] | apparent Kd [4] | further results
ACAUCGAGGCGAGGAUAUAUGACAUGAGGAUCACCCAUGUCUGCGUGAUCGUCGAACAAAUGUUCAUAGAAGGCGCUAGAAAUG | 112 nM | 20.6 nM |  |  | 
ACAUGAGGAUCACCCAUGUCGAAGCACGCGCCACCUUCAAGCAGAAGGAAGUGACAAGUACUAGCUUAGGAUAUGCUCAAAGGU |  |  | 12.3 nM | 7 nM | 
ACCAUCAUUGUUAGGAUAUGUAGAGUACUGAGGCUACAGAAGGAACAUGAGGAUCACCCAUGUGUUUCGGUGUA | 31 nM | 126 nM |  |  | 
ACCCGAGAUACAGGAUAUGCGUCCGCGUGAGCCAUGGUUAAAGCACAUGAGGAUCACCCAUGUUGGCAGAAGGGAAUCUCAUGA | 53.7 nM | 19.3 nM |  |  | 
ACCGGCACCUAGGAUACCAGAUCCACAACAAACAUGAGGAUCACCCAUGUAUAAAGUGGUAUCCCUUGGCAGCCUGUGACAAUCG |  |  |  |  | apparent Kd [5]: 16.5 nM; apparent Kd [6]: 14.8 nM
ACCUCAAUGGAUGAUACCAGCUCAAGGACGAACAUGAGGAUCACCCAUGUGACGUGGUGUAGCCCUUGGCAGCAUACUGACACCU |  |  |  |  | apparent Kd [5]: 39.4 nM; apparent Kd [6]: 21.3 nM
ACUAAACAUGAGGAUCACCCAUGUAAUUGAAGCUAAGGAUAUCAGAAGAAUGGUGAUUCAUGAGAAGGAAGCGAUU |  |  | 86.9 nM | 58.6 nM | 
ACUCUAGAAUAGAAGGCCUGAGGAAGUAGUAAAGGAGGAUAUAUCAUACGAAAUUCACAUGAGGAUCACCCAUGUUGCGCAGAC |  |  | 21.2 nM | 12.4 nM | 
ACUGAGUAAGGAUAUCCAUCAUACUAACGACGCGGAAAGAAGGAGAAGGUACAUGAGGAUCACCCAUGUGAAAA | 12.3 nM | 11.1 nM |  |  | 
ACUGGUUCGGUUGUCACACAUGAGGAUCACCCAUGUAAGGUAGAGGAUAUCGCUCCGUCCUUCGGCGAGAAGGCUAUUCGACGC | 13 nM | 10.3 nM |  |  | 
AGACAUGAGGAUCACCCAUGUUGCUGUACAGGAGUUAAAGUCUAGGAUAUUGGGUCAGAAAGCGACAAGAAGGAGACACGCCAG |  |  | 11.2 nM | 8.47 nM | 
AGACAUGGCGGAUAGGAUAUGUGGGCGUCUACAUGAGGAUCACCCAUGUUGCUCGGAUGCAAUCUACAGAAGGAUCGACCCAGUGC |  |  | 106 nM | 16.1 nM | 
AGACUUAGACAAGGAUAUGGUGAGGCCACCUUACAUGAGGAUCACCCAUGUCUAGAGAUCCUGUGCCAGAAGGUGUAGUUGGAC |  |  | 312 nM | 75.7 nM | 
AGGUCCGGAGAGAAGGCCGACUUUGUAAUACACGGAGGAUAUCUACCACAUGAGGAUCACCCAUGUCCACACCGCAAGUUGUAA |  |  | 15 nM | 10.8 nM | 
AGGUUACGUGUGAGGAUAUUAAGAUAUUAAAUUUAUAAGAAGGCACAUGAGGAUCACCCAUGUAUGACUUCCCA | 5.66 nM | 6.77 nM |  |  | 
AGUGGUGGGAAGGAUAUCUUCCGGCGUUAGCCUAGAGAAGGUCCCACAUGAGGAUCACCCAUGUUGACAUCGGU | 373 nM | 183 nM |  |  | 
AGUUAACCGGGUGUUCUACAUGAGGAUCACCCAUGUACACUCAGAAGGCUCGAAUCUAGGGAUGGAGAGGAUAUGAAAACUGAU | 21.4 nM | 36.5 nM |  |  | 
AUACACAGAGUUAGGAUAUCUACAUAAAACAAAAUAGAGAAGGAACAUGAGGAUCACCCAUGUAAUGAUCAAAC | 9.99 nM | 9.45 nM |  |  | 
AUAUCAGGGUAGAAGGCAGCAUCAACAUGAGGAUCACCCAUGUAUAGGCACGUAGCCGCACGUGCUGAGGAUAUACGUUAUAAU |  |  | 16.4 nM | 6.41 nM | 
AUCAUGUAAGGAUAUGCCGAACCUGUUUUGUCGCGGUUAAAGCAGAAGGUACAUGAGGAUCACCCAUGUUAAAU | 56.2 nM | 54.4 nM |  |  | 
AUUACAAGCACAGGAUAUAACAGUUGGUUCACAUGAGGAUCACCCAUGUAGCAUUGGGAAGUAGCUUAGAAGGGUGAGGUGGUU |  |  | 183 nM | 107 nM | 
AUUAGACAAGGAUAUACAAGUCGUAUCGGCGCUGGGUGUAUACAUGAGGAUCACCCAUGUAGAAGGUGUGCUAU | 101 nM | 190 nM |  |  | 
AUUCAUUGAAACAUGAGGAUCACCCAUGUACACUGGCACUUACAGGAUAUUGAAUAUGGAAGUCGCAAGAAGGGUAACGUGAUC |  |  | 112 nM | 57 nM | 
AUUUCAUGUGUAGGAUAUCGCAUUCAGAACUAGCCAUCCACAUGAGGAUCACCCAUGUGUGCGGGCGAGAAGGACACGAGGGCA |  |  | 9.72 nM | 7.55 nM | 
CAAACCAACUAGUAAAACAACAUGAGGAUCACCCAUGUAAGAGAGGAUAUUGAAAUCGAAAGCAACAAGAAGGCUCACCAUGUA |  |  | 19.5 nM | 15.8 nM | 
CAACUGGCAGAGGAUACCAGAUCAUUUAGAAACAUGAGGAUCACCCAUGUCGUAAGGAUAAUCCCUUGGCAGCCUAUCCGCCUCG |  |  |  |  | apparent Kd [5]: 13.2 nM; apparent Kd [6]: 10.8 nM
CAAGCACCAACCGAUACCAGCUUAGUAGUAUGCUCAUUAAACAUGAGGAUCACCCAUGUGAGCCCUUGGCAGCGGAUUUCCCUGC |  |  |  |  | apparent Kd [7]: 13.3 nM; apparent Kd [8]: 20.7 nM

Sequence | apparent Kd [1] | apparent Kd [2] | apparent Kd [3] | apparent Kd [4] | further results
CACGAGAACACUCAGGAUAUGACAAACAAGACAUGAGGAUCACCCAUGUGAAAUUACGGGUGCAAACAGAAGGGAGAAACUUACAC |  |  | 48.6 nM | 47.5 nM | 
CACGAUACUACAGGAUAUGCCGGUUACCAAUCUGCAGAAGGGUAGAUUAGUCUAACAUGAGGAUCACCCAUGUACCUCUCAUGU | 208 nM | 248 nM |  |  | 
CAGACCCGGCGGGAGGAUAUACGAGAGAACACAUGAGGAUCACCCAUGUUGCACUAAACAGCGUGGUAGAAGGCCCAUCAUCUGUA |  |  | 56.8 nM | 11.9 nM | 
CAUGCUUGCGAGGAUAUAAGGUUCUCCCUGUUCUUAGAAGGCGCAACAUGAGGAUCACCCAUGUUCCUACCGAA | 43 nM | 283 nM |  |  | 
CAUGGGCUAAGACAUUAUUCGUAUUUUGAUACCAGAAAAUUGGCGUUCCCUUGGCAGCAAUAUACAUGAGGAUCACCCAUGUCCC |  |  |  |  | apparent Kd [7]: 80.6 nM; apparent Kd [8]: 93.8 nM
CAUGUACUAGGAUAUACAAUCACUCGUCAGGCAGCGUUAACACAUGAGGAUCACCCAUGUAGAAGGAGUUUAAA | 8.74 nM | 8.2 nM |  |  | 
CAUGUCAAAGACAUGAGGAUCACCCAUGUAAUCCAAGACGCAAGAAGGGCGUGUUGAACUAACACGCAGGAUAUUGACCCUGUU | 57.5 nM | 73.4 nM |  |  | 
CAUUGGGUCAGUUCGACAUGAGGAUCACCCAUGUAGUUAACGAGAAGGAGUACCAGCCUAAGUGACUAGGAUAUCGAUAAGUGG | 37.3 nM | 38.7 nM |  |  | 
CCAAUAUCUAUAGGAUAUCAAUGACCAAACUGAACAUGAGGAUCACCCAUGUAGUGAGUGACUUAUGAGAAGGAUAGACGUACC |  |  | 104 nM | 22.9 nM | 
CCAUGACAUGAGGAUCACCCAUGUGGGUGCAGACAAGGAUAUAGUAAGAAUAGGAUAGAUCUAGAAGGUGUCAUUA |  |  | 528 nM | 282 nM | 
CCAUGCGAUAUAGUGAUACAUGAGGAUCACCCAUGUAAAGUGAGAAGGCCAAAUUAAUACUAAGUGGAGGAUAUCAUCGUGAGC |  |  | 53 nM | 20.7 nM | 
CCCAAGCCAGCUGAUACCAGUGACGUGGUCAGAAUGUGCGACAUGAGGAUCACCCAUGUACACCCUUGGCAGCAGUAGAACGGUU |  |  |  |  | apparent Kd [7]: 14.4 nM; apparent Kd [8]: 51.7 nM
CCCGUAAAGGCGGCCGCCACUGUAUGACAUGAGGAUCACCCAUGUAGGGAAAAUGCGAUGGUCGUCAGGACCGGGCCUCUGGCAU |  |  |  |  | apparent Kd [9]: 23.1 nM; apparent Kd [10]: 23.8 nM
CCGACUCGCGUAGAGGAUAUGUAAUAAAAUACAUGAGGAUCACCCAUGUGAGACCGGGUGUCUCCACAGAAGGCUAUCGUGUCGUA |  |  | 133 nM |  | 
CCGCAUAUGUGCCCAAUAUAACAUGAGGAUCACCCAUGUGGUAGAAGGAAUGCUCACGGCUCUCAUUAGGAUAUACCAGACUAU |  |  | 18.2 nM | 17.5 nM | 
CCGUAUCCGUAGGAUAUCGACACGAGUCACGUGCGAGAAGGACGGACAUGAGGAUCACCCAUGUAUGCUUCGUG | 22.6 nM | 48.4 nM |  |  | 
CCUAACCACAAGAAGGAUGAGAUGCGGCAUUUCAUAGGAUAUUGAUCACAUGAGGAUCACCCAUGUUGCCGUAAGGCGCUAGUC |  |  | 321 nM | 136 nM | 
CCUUCAGAUGAGAAGGCCAUCUACGGCUGGACACGGCAGUAACAUGAGGAUCACCCAUGUUUAAUGGAGGAUAUCAACGGAAGC |  |  | 12.3 nM | 8.94 nM | 
CGACAUUCAGGAUAUACAUGAGGAUCACCCAUGUUGAGAAGCACAAGAUACCAUAAAAGUAGAAGGGAACAAAA | 13.3 nM | 9.81 nM |  |  | 
CGAGUCUAGGAGAAGGCAUACAUGAGGAUCACCCAUGUCAAAGGGCACGUAACGAUAAUCCACCAUGAGGAUAUCCUGUUUAGA | 26.3 nM | 21.7 nM |  |  | 
CGAUGCGCAUUAUCCCACUGGUAUGAGUCUCGAGGACCGGUACGGCCGCCACUCGCUACCGUACAUGAGGAUCACCCAUGUAUUA |  |  |  |  | apparent Kd [9]: 28 nM; apparent Kd [10]: 45.9 nM
CGCGUCCCGGACGAUACCAGAUAUGAGCGACACAUGAGGAUCACCCAUGUCAAUCAUGAGAUCCCUUGGCAGCGUUUGCACAACU |  |  |  |  | apparent Kd [5]: 162 nM; apparent Kd [6]: 209 nM
CGUAGGAUCGUGGAUACCAGUACCGCCCACGACAUGAGGAUCACCCAUGUAGGUAAUCUUUACCCUUGGCAGCCAUUUUUUUCUG |  |  |  |  | apparent Kd [5]: 45.6 nM; apparent Kd [6]: 52.9 nM
CGUAUUGCUCGUUAGGAUAUCCAAUCUGAAACAUGAGGAUCACCCAUGUAGCCAGCAUCACAUGAGGAGAAGGAACAAGAUAAACG |  |  | 16.6 nM | 8.89 nM | 
CGUCUACAUGAGGAUCACCCAUGUCAGGAUAUACACCAACAACCUUCGCGAGAUAGGUGUAGAAGGGACGGGUA | 8.76 nM | 13.5 nM |  |  | 
CGUGUAGGGUAGGAUAUUCGAACACCACAAGGAGAAGAAGGACCUACAUGAGGAUCACCCAUGUGGUUAAUGGC | 112 nM | 225 nM |  |  | 
CGUUAAGAACAGAAGGCCGAGAUAAUGUUCAGCGGAGGAUAUGUGGAAGAUAGAACAUGAGGAUCACCCAUGUCAACUAGUACC |  |  | 6.01 nM | 5.82 nM | 

From the EternaBench riboswitch data
